Data from ChEMBL document CHEMBL1156979, “The impact of polyether chain length on the iron clearing efficiency and physiochemical properties of desferrithiocin analogues” (J Med Chem, 2010).
Active and inactive are the calls of the source. No cut-off for these calls is given here.

Columns and labels:
[1] = system: Rattus norvegicus; test: Iron-clearing efficiency in non-iron-overloaded and bile duct-cannulated Sprague-Dawley rat at 150 umol/kg, po after 24 hrs relative to control; assay type: functional
[2] = system: Sapajus apella; test: Iron-clearing efficiency in iron-overloaded Cebus apella assessed as urine iron excretion at 150 umol/kg, po measured daily once for 5 days by lame absorption spectroscopy relative to control; assay type: functional
[3] = system: Sapajus apella; test: Iron-clearing efficiency in iron-overloaded Cebus apella assessed as feces iron excretion at 150 umol/kg, po measured daily once for 5 days by lame absorption spectroscopy relative to control; assay type: functional
[4] = system: Rattus norvegicus; test: Iron-clearing efficiency in non-iron-overloaded and bile duct-cannulated Sprague-Dawley rat assessed as bile iron excretion at 150 umol/kg, po after 24 hrs relative to control; assay type: functional
[5] = Ratio of iron-clearing efficiency in iron-overloaded Cebus apella to iron-clearing efficiency in non-iron-overloaded Sprague-Dawley rat at 150 umol/kg, po; assay type: functional
[6] = system: Rattus norvegicus; test: Iron-clearing efficiency in non-iron-overloaded and bile duct-cannulated Sprague-Dawley rat assessed as urine iron excretion at 150 umol/kg, po after 24 hrs relative to control; assay type: functional
[7] = system: Sapajus apella; test: Iron-clearing efficiency in iron-overloaded Cebus apella at 150 umol/kg, po measured daily once for 2 days by flame absorption spectroscopy relative to control; assay type: functional
[8] = Octanol-water partition coefficient, log P in Tris buffer at pH 7.4 by shake flask method; assay type: physicochemical
Outline: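 Octanol/water partition was measured at pH 7.4 (Tris buffer) by the shake-flask direct method. The fraction of drug in octanol is expressed as log P_app.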

[9] = system: Rattus norvegicus; test: Iron-clearing efficiency in non-iron-overloaded and bile duct-cannulated Sprague-Dawley rat assessed as reduction of renal iron content at 384 umol/kg, po qd for 10 days administered as gelatin capsules relative to control; assay type: functional; design: scale not given: the % may be the effect or the level left
[10] = system: Rattus norvegicus; test: Toxicity in Sprague-Dawley rat assessed as histopathological examination at 384 umol/kg, po qd for 10 days; conditions: in vivo, 240 h
[11] = system: Rattus norvegicus; test: Iron-clearing efficiency in non-iron-overloaded and bile duct-cannulated Sprague-Dawley rat assessed as reduction of cardiac iron content at 384 umol/kg, po qd for 10 days administered as gelatin capsules relative to control; assay type: functional, Heart; design: scale not given: the % may be the effect or the level left
[12] = system: Rattus norvegicus; test: Iron-clearing efficiency in non-iron-overloaded and bile duct-cannulated Sprague-Dawley rat at 300 umol/kg, po after 48 hrs relative to control; assay type: functional
Outline: (§1)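 Non-iron-overloaded male Sprague-Dawley rats (400–450 g), bile duct-cannulated, given a single oral dose of 300 μmol/kg, either by gavage as monosodium salt or in capsules. Bile was collected at 3 h intervals for up to 48 h and urine every 24 h. Iron was measured by flame absorption spectroscopy. ICE = 24-h iron excretion of treated rats minus controls, divided by theoretical output (2:1 ligand:iron); percent. Mean ± SEM; one-tailed t-test.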

[13] = system: Rattus norvegicus; test: Iron-clearing efficiency in non-iron-overloaded and bile duct-cannulated Sprague-Dawley rat assessed as reduction of cardiac iron content at 384 umol/kg, po qd for 10 days administered as monosodium salt relative to control; assay type: functional, Heart; design: scale not given: the % may be the effect or the level left
[14] = system: Rattus norvegicus; test: Iron-clearing efficiency in non-iron-overloaded and bile duct-cannulated Sprague-Dawley rat assessed as reduction of renal iron content at 384 umol/kg, po qd for 10 days administered as monosodium salt relative to control; assay type: functional; design: scale not given: the % may be the effect or the level left
[15] = system: Rattus norvegicus; test: Iron-clearing efficiency in non-iron-overloaded and bile duct-cannulated Sprague-Dawley rat assessed as reduction of liver iron content at 384 umol/kg, po qd for 10 days administered as monosodium salt relative to control; assay type: functional; design: scale not given: the % may be the effect or the level left
[16] = system: Rattus norvegicus; test: Iron-clearing efficiency in non-iron-overloaded and bile duct-cannulated Sprague-Dawley rat assessed as reduction of liver iron content at 384 umol/kg, po qd for 10 days administered as gelatin capsules relative to control; assay type: functional; design: scale not given: the % may be the effect or the level left
[17] = system: Rattus norvegicus; test: Iron-clearing efficiency in non-iron-overloaded and bile duct-cannulated Sprague-Dawley rat assessed as urine iron excretion at 300 umol/kg, po after 48 hrs relative to control; assay type: functional
[18] = system: Rattus norvegicus; test: Iron-clearing efficiency in non-iron-overloaded and bile duct-cannulated Sprague-Dawley rat assessed as bile iron excretion at 300 umol/kg, po after 48 hrs relative to control; assay type: functional
Outline: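 Male Sprague-Dawley rats (400–450 g), non-iron-overloaded and bile duct-cannulated, were dosed orally at 300 μmol/kg, either by gavage as the monosodium salt (1 equiv NaOH added to the free acid in distilled water) or in capsules. Bile was collected at 3 h intervals for up to 48 h and urine at 24 h intervals. Iron efficiency was calculated as treated minus control iron excretion, divided by the theoretical output for a 2:1 ligand:iron complex, expressed as %; values are mean ± SEM.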

[19] = system: Rattus norvegicus; test: Toxicity in Sprague-Dawley rat assessed as histopathological examination at 384 umol/kg, po qd for 10 days measured after 24 hrs last post dose; assay type: organism-based; conditions: in vivo
Outline: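 Male Sprague-Dawley rats (300–350 g), fasted overnight, were dosed orally once daily for 10 d. Dosing was 384 μmol/kg/d (capsules or by gavage as monosodium salt) or 192 μmol/kg/d (capsules). Age-matched untreated controls. Rats were euthanized 24 h after the last dose (day 11), and extensive tissues were examined histopathologically.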

[20] = system: Sapajus apella; test: Iron-clearing efficiency in iron-overloaded Cebus apella assessed as feces iron excretion at 75 umol/kg, po measured daily once for 5 days by lame absorption spectroscopy relative to control; assay type: functional
[21] = system: Sapajus apella; test: Iron-clearing efficiency in iron-overloaded Cebus apella assessed as urine iron excretion at 75 umol/kg, po measured daily once for 5 days by lame absorption spectroscopy relative to control; assay type: functional
[22] = system: Sapajus apella; test: Iron-clearing efficiency in iron-overloaded Cebus apella at 75 umol/kg, po measured daily once for 2 days by flame absorption spectroscopy relative to control; assay type: functional
Outline: (§2)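 Iron-overloaded Cebus apella (3.5–4 kg; iv iron dextran to about 500 mg Fe/kg, ≥60 days before use) dosed orally at 75 μmol/kg, by gavage as monosodium salt (1 equiv NaOH in distilled water) or in capsules. Feces and urine collected every 24 h from 4 days pre-drug to 5 days post-drug; iron by flame absorption spectroscopy. ICE = 2-day post-drug iron minus 4-day baseline average, divided by theoretical output (2:1 ligand:iron); percent. Performance ratio = mean primate ICE/rodent ICE.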

[23] = system: Rattus norvegicus; test: Iron-clearing efficiency in non-iron-overloaded and bile duct-cannulated Sprague-Dawley rat assessed as urine iron excretion at 300 umol/kg, po after 24 hrs relative to control; assay type: functional
[24] = system: Rattus norvegicus; test: Iron-clearing efficiency in non-iron-overloaded and bile duct-cannulated Sprague-Dawley rat assessed as bile iron excretion at 300 umol/kg, po after 24 hrs relative to control; assay type: functional; outline: as §1
[25] = system: Rattus norvegicus; test: Iron-clearing efficiency in non-iron-overloaded and bile duct-cannulated Sprague-Dawley rat assessed as bile iron excretion at 300 umol/kg, po up to 24 hrs; assay type: functional, organism-based; outline: as §1
[26] = system: Rattus norvegicus; test: Iron-clearing efficiency in non-iron-overloaded and bile duct-cannulated Sprague-Dawley rat assessed as time required to maximum bile iron excretion at 300 umol/kg, po; assay type: functional; outline: as §1
[27] = Ratio of iron-clearing efficiency in iron-overloaded Cebus apella at 75 umol/kg, po to iron-clearing efficiency in non-iron-overloaded and bile duct-cannulated Sprague-Dawley rat at 300 umol/kg, po; assay type: functional, organism-based; outline: as §2
[28] = system: Rattus norvegicus; test: Iron-clearing efficiency in non-iron-overloaded and bile duct-cannulated Sprague-Dawley rat at 300 umol/kg, po after 24 hrs relative to control; assay type: functional; outline: as §1

Work on `C[C@]1(C(=O)O)CSC(c2ncccc2O)=N1` [DESFERRITHIOCIN] yielded an Activity [1] of 5.5%, an Activity [2] of 22% and an Activity [3] of 78%. For the same compound, the Activity [4] was 93%, the Ratio [5] was 2.9 and the Activity [6] was 7%. The Activity [7] was 16.1% and the logD [8] was -1.77.

In the case of `COCCOCCOc1ccc(C2=N[C@@](C)(C(=O)O)CS2)c(O)c1` [SP-420], the Activity [9] is reported as 7.4%, the Activity [10] is reported as “Toxic” and the Activity [11] is reported as 6.9%. It also gave an Activity [12] of 26.7%, an Activity [13] of 9.9% and an Activity [14] of 24.8%. For the same compound, the Activity [15] was >35%, the Activity [16] was >35% and the Activity [17] was 3%. For the same compound, the Activity [18] was 97% and the Activity [19] was “Non-toxic”.

For `COCCOCCOc1ccc(C2=N[C@@](C)(C(=O)[O-])CS2)c(O)c1.[Na+]`, the Activity [20] was 83%, the Activity [21] was 7% and the Activity [22] was 26.3%.

With `COCCOCCOCCOCCOc1ccc(C2=N[C@@](C)(C(=O)[O-])CS2)c(O)c1.[Na+]` the Activity [23] was 1%, the Activity [24] was 99% and the Activity [25] was “Active”. The Time [26] was 6 h, the Ratio [27] was 0.8 and the Activity [28] was 12%. The Activity [20] was 52%, the Activity [21] was 48% and the Activity [22] was 9.8%.
